# Results: ChEMBL document CHEMBL1157135, “Synthesis and structure-activity relationships of potent 4-fluoro-2-cyanopyrrolidine dipeptidyl peptidase IV inhibitors” (Bioorg Med Chem, 2008)
# pIC50: −log10 of the molar value. Calls of active or inactive are those of the source. The calls are words filed in the database; no cut-off is given here.
# Legend:
# [1] = Drug level in Wistar rat plasma at 1 mg/kg, po after 6 hrs; type: ADME, organism-based; parameters: dose 1 mg/kg, route oral; conditions: read-out: Drug uptake
# Procedure, shortened: (§1)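 Male Wistar rats, 8 weeks old, fasted overnight; single oral dose 1 mg/kg as aqueous solution. Jugular vein blood (200 µL) at 0.5, 1, 2, 6 h; plasma deproteinized with acetonitrile, supernatant analysed by LC–MS/MS (C18 column, ammonium acetate/acetonitrile eluent, ESI).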
# [2] = Drug level in Wistar rat plasma at 1 mg/kg, po after 1 hr; type: ADME, organism-based; parameters: dose 1 mg/kg, route oral; conditions: read-out: Drug uptake; procedure, shortened: as §1
# [3] = Drug level in Wistar rat plasma at 1 mg/kg, po after 2 hrs; type: ADME, organism-based; parameters: dose 1 mg/kg, route oral; conditions: read-out: Drug uptake; procedure, shortened: as §1
# [4] = Drug level in Wistar rat plasma at 1 mg/kg, po after 0.5 hr; type: ADME, organism-based; parameters: dose 1 mg/kg, route oral; conditions: read-out: Drug uptake; procedure, shortened: as §1
# [5] = system: Rattus norvegicus; assay: Reduction of hyperglycemia in Zucker fatty rat at 0.3 mg/kg, po by after 30 mins OGTT; type: functional, organism-based; parameters: dose 0.3 mg/kg
# Procedure, shortened: (§2)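 Male Zucker fatty rats (lean controls), 10 weeks, fasted overnight, n = 6. Compound in distilled water given orally (0.1 or 0.3 mg/kg) 30 min before oral glucose 2 g/kg. Orbital sinus blood under ether anesthesia at set times; plasma glucose, insulin and DPP-IV activity measured. Mean ± SE; Dunnett's or Student's t-test vs vehicle.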
# [6] = system: Rattus norvegicus; assay: Inhibition of DPP4 activity in Zucker fatty rat plasma at 0.1 mg/kg, po upto 120 mins by OGTT; type: functional, organism-based; parameters: dose 0.1 mg/kg; procedure, shortened: as §2
# [7] = Chemical stability in aqueous buffer solution at pH 6.8 after 6 hrs; type: physicochemical; conditions: read-out: Stability
# Procedure, shortened: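 Residual amount determined by reverse-phase HPLC (UV 210 nm, acetonitrile–H2O buffer elution at 1.0 mL/min) after 6 h incubation at 37 °C in pH 6.8 aqueous buffer; dihydrochloride salt used for one reference compound.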
# [8] = system: Rattus norvegicus; assay: Inhibition of DPP4 activity in Zucker fatty rat plasma at 0.3 mg/kg, po after 15 mins by OGTT; type: functional, organism-based; parameters: dose 0.3 mg/kg; procedure, shortened: as §2
# [9] = system: Rattus norvegicus; assay: Inhibition of DPP4 activity in Zucker fatty rat plasma at 0.1 mg/kg, po after 15 mins by OGTT; type: functional, organism-based; parameters: dose 0.1 mg/kg; procedure, shortened: as §2
# [10] = system: Rattus norvegicus; assay: Increase in insulin secretion in Zucker fatty rat plasma at 0.1 mg/kg, po after 30 mins by OGTT; type: functional, organism-based; parameters: dose 0.1 mg/kg; procedure, shortened: as §2
# [11] = system: Rattus norvegicus; assay: Increase in insulin secretion in Zucker fatty rat plasma at 0.3 mg/kg, po after 30 mins by OGTT; type: functional, organism-based; parameters: dose 0.3 mg/kg; procedure, shortened: as §2
# [12] = system: Rattus norvegicus; assay: Reduction of hyperglycemia in Zucker fatty rat at 0.1 mg/kg, po after 30 mins by OGTT; type: functional, organism-based; parameters: dose 0.1 mg/kg; procedure, shortened: as §2
# [13] = system: Rattus norvegicus; assay: Inhibition of DPP4 activity in Zucker fatty rat plasma at 0.3 mg/kg, po upto 120 mins by OGTT; type: functional, organism-based; parameters: dose 0.3 mg/kg; procedure, shortened: as §2
# [14] = target: Dipeptidyl peptidase 4 (Homo sapiens, UniProt P27487); type: cell-free, Plasma
# Dipeptidyl peptidase 4, sequence (P27487 whole entry): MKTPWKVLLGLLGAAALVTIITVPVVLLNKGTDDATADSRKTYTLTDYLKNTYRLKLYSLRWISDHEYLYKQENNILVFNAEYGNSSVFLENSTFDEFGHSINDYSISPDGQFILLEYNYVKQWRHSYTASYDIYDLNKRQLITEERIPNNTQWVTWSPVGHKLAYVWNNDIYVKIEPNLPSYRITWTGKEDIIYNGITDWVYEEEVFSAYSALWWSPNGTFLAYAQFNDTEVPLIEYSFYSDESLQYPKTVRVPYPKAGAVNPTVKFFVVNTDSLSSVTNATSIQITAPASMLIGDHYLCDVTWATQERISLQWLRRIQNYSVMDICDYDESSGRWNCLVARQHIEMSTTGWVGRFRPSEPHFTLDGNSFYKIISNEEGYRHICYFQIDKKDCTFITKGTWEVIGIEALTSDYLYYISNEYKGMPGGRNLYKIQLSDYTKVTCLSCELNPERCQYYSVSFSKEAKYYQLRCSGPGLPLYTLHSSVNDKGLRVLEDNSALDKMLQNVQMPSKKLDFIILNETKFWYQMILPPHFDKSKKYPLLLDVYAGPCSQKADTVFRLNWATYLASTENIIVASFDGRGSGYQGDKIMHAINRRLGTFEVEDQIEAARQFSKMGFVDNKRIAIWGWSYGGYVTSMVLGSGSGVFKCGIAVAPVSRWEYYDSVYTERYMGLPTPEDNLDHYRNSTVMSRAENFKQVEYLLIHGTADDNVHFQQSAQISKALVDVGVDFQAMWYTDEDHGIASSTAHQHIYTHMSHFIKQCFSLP
Compound,concentration at 6 h [1],concentration at 1 h [2],concentration at 2 h [3],concentration at 0.5 h [4],remaining at 6 h [7],pIC50 [14],other results
N#Cc1ccc(NCCNCC(=O)N2C[C@@H](F)C[C@H]2C#N)nc1.O=C(O)/C=C\C(=O)O,6 ng/mL,62 ng/mL,8 ng/mL,157 ng/mL,,,
CC(C)(CO)NCC(=O)N1C[C@@H](F)C[C@H]1C#N,31 ng/mL,274 ng/mL,168 ng/mL,355 ng/mL,96%,,Activity [5]: Active; Activity [6]: Active; Activity [8]: Active; Activity [9]: Active; Activity [10]: Active; Activity [11]: Active; Activity [12]: Active; Activity [13]: Active
N#Cc1ccc(NCCNCC(=O)N2C[C@@H](F)C[C@H]2C#N)nc1,,,,,86%,,
C#CC(CC)(CC)NCC(=O)N1C[C@@H](F)C[C@H]1C#N,,,,,,< 6.50,
CC(C)CNCC(C)(C)NCC(=O)N1C[C@@H](F)C[C@H]1C#N,,,,,,< 6.50,
CC[C@H](C)[C@@H](N)C(=O)N1C[C@@H](F)C[C@H]1C#N,1 ng/mL,24 ng/mL,5 ng/mL,195 ng/mL,70%,,
